The record followed here is ChEMBL document CHEMBL3872268, “3-Amino-thieno[2,3-b]pyridines as microtubule-destabilising agents: Molecular modelling and biological evaluation in the sea urchin embryo and human cancer cells” (Bioorg Med Chem, 2017).

Molecules are shown by their SMILES. Active and inactive are the calls of the source.

Data set [1] deals with Paracentrotus lividus. As to the kind of experiment: Induction of microtubule destabilization activity in sea urchin free-swimming blastulae assessed as embryo spinning measured after 0.25 to 20 hrs. To be noted: Blastula. A digest of the protocol:
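Free-swimming blastulae just after hatching (8–10 h post-fertilisation) were cultured in filtered seawater at room temperature. They were treated with 2-fold decreasing concentrations (DMSO stock diluted 10-fold in EtOH; final DMSO ≤0.05%, EtOH ≤1%). Spinning and lack of forward movement were observed by light microscopy after 15 min to 20 h. The value is the effective threshold concentration, from duplicate measurements.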

For data set [2], the system named is Paracentrotus lividus. Put plainly: Induction of microtubule destabilization in sea urchin embryo assessed as cleavage alteration exposed 8 to 20 mins after fertilization and 45 to 55 mins before first mitotic cycle completion measured 2.5 to 5.5 hrs after fertilization. In outline: (§1)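 Gametes were obtained by intracoelomic injection of 0.5 M KCl, and eggs were fertilised in filtered seawater. Embryos were cultured at room temperature with paddle agitation (60 rpm), as a monolayer at up to 2000 embryos/mL. Eggs were exposed 8–20 min post-fertilisation to 2-fold decreasing concentrations (10 mM DMSO stock diluted 10-fold in EtOH). Cleavage was scored microscopically at 2.5–5.5 h. The read-out was the threshold concentration, in duplicate.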

The subject of data set [3] is Paracentrotus lividus. As to the kind of experiment: Induction of microtubule destabilization in sea urchin embryo assessed as cleavage arrest exposed for 8 to 20 mins after fertilization and 45 to 55 mins before first mitotic cycle completion measured 2.5 to 5.5 hrs after fertilization. A digest of the protocol: as §1
Data set [4] is described as follows: Growth inhibition of human NCI60 cells at 10 uM incubated for 48 hrs by sulforhodamine B assay relative to control. Format: functional. To be noted: NCI60, 48 h, read-out: GI. A digest of the protocol: (§2)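 NCI Developmental Therapeutics Program panel of sixty human tumour cell lines. Compounds were screened first at a single 10 μM dose (percent growth inhibition), and dose-response curves were run for active ligands. GI50 is the concentration giving 50% growth inhibition, reported as the mean across the 60 lines.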

Data set [5] can be described thus: Growth inhibition of human NCI60 cells incubated for 48 hrs by sulforhodamine B assay. Format: functional. To be noted: NCI60, 48 h. In outline:
as §2
(In general: In SRB staining, fixed cells bind dye roughly in proportion to their protein.)

A short description of data set [6]: Toxicity in sea urchin embryo assessed as induction of embryo disintegration at early pluteus stage. The note with it: paracentrotus lividus.
A short description of data set [7]: Toxicity in sea urchin embryo assessed as induction of embryo death at early pluteus stage. The note with it: paracentrotus lividus.
For data set [8], the system named is Paracentrotus lividus. As to the kind of experiment: Induction of microtubule destabilization in sea urchin embryo assessed as formation of tuberculate eggs for 8 to 20 mins after fertilization and 45 to 55 mins before first mitotic cycle completion measured 2.5 to 5.5 hrs after fertilization. In outline: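 Sea urchin gametes were obtained by intracoelomic 0.5 M KCl injection, and embryos were cultured in filtered seawater at room temperature at up to 2000 embryos/mL. Fertilised eggs were exposed to 2-fold decreasing concentrations from 10 mM DMSO stocks diluted 10-fold in 96% EtOH. Final DMSO was kept ≤0.05% and EtOH ≤1%. Microscopic scoring gave the EC, the threshold causing 100% cleavage alteration, in duplicate.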

A word on the GI50: it is the concentration giving 50% growth inhibition. The low end stands for greater sensitivity of the cells, the high end for lower sensitivity of the cells.

Turning to `COc1ccc(C(=O)c2sc3nc(-c4cccs4)ccc3c2N)cc1OC`, the EC was greater than 4 µM with Paracentrotus lividus [1], 4 µM in the data set on Paracentrotus lividus [2] and greater than 4 µM in the data set on Paracentrotus lividus [3]. Also, the inhibition of growth at 10 µM in data set [4] is 52.6%. In data set [5], this compound showed a 50% growth inhibitory concentration (GI50) of 6.31 µM. Further, the Activity entry in data set [6] and in data set [7] was “Toxic” in each case.

Turning to `COc1ccc(C(=O)c2sc3nc(-c4cccs4)ccc3c2N)cc1`, the EC in the data set with Paracentrotus lividus [1], in the data set on Paracentrotus lividus [2] and in the data set on Paracentrotus lividus [3] was greater than 4 µM throughout. Besides, the Activity result in data set [6] and in data set [7] was “Toxic” each time.

Turning to `COc1ccc(C(=O)c2sc3nc4c(cc3c2N)CCCC4)cc1OC`, the EC was greater than 5 µM in the data set with Paracentrotus lividus [1], 0.5 µM in the data set on Paracentrotus lividus [2] and 4 µM in the data set with Paracentrotus lividus [3]. Further, the inhibition of growth at 10 µM in data set [4] is 60.5%. Besides, in data set [5], it took 3.24 µM to inhibit growth by half (GI50). Also, in the data set with Paracentrotus lividus [8], the result was Active.

Regarding `Nc1c(C(=O)c2ccc(Cl)cc2)sc2nc(-c3cccs3)ccc12`, the EC in the data set with Paracentrotus lividus [1], with Paracentrotus lividus [2] and in the data set on Paracentrotus lividus [3] was greater than 4 µM in each case. Also, the Activity result in data set [6] and in data set [7] was “Toxic” in each case.
